Usually Ki stands for the equilibrium dissociation constant of an inhibitor or competing ligand from its target. Read a high Ki as weaker binding. By IC50 is commonly meant the concentration at which inhibition is half-maximal. A low value points to higher potency.

The target of one experiment is Cathepsin B (Bos taurus, UniProt P07688). Nature of the experiment: Inhibition of alpha-keto esters towards cathepsin B at pH 5.2. In short, it runs like this: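 Bovine cathepsin B in 20 mM sodium acetate pH 5.2, 0.5 mM dithiothreitol, 2% DMSO. Substrate Bz-Phe-Val-Arg-p-nitroanilide; p-nitroaniline release followed at 405 nm. Ki reported.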
The next experiment has as its target T1, Papain (Carica papaya, UniProt P00784).
T1 sequence (P00784 whole entry): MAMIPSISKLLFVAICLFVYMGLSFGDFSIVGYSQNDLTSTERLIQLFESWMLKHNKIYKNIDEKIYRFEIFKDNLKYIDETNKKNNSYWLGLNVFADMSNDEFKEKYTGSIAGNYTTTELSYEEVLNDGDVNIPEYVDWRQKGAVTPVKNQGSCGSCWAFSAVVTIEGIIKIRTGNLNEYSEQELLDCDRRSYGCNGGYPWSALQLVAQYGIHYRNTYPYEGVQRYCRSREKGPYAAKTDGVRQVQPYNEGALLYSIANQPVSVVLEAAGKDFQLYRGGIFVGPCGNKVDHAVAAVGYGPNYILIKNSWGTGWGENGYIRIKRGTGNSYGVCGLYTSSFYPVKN
The experiment can be described thus: Inhibitory activity of alpha-ketoesters towards papain at pH 6.0. In outline:
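Papain in 100 mM K3PO4, 1 mM EDTA, 2.5 mM cysteine, pH 6.0, 2% DMSO. Substrate Bz-Arg-p-nitroanilide; p-nitroaniline release read at 405 nm. Ki reported.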

The next experiment concerns the target Calpain 1 (Homo sapiens, UniProt P07384). The experiment can be described thus: Inhibitory activity of alpha-keto esters towards calpain 1 at pH 8.0. It is filed as protein-complex assay. In short, it runs like this: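 Calpain I purified from human erythrocytes; calpain II from rabbit muscle. Buffer: 25 mM Tris pH 8.0, 1 mM β-mercaptoethanol, 10 mM CaCl2, up to 5% DMSO. Substrate: Suc-Leu-Tyr-AMC at 1–3 mM, 70 nM final enzyme, started with enzyme. AMC fluorescence read at ex 380 / em 460 nm. Initial rates taken at 30–60 s at room temperature, with five or more inhibitor levels and two substrate levels. Ki from Dixon plots, triplicates.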

For the next experiment, the species on record is Rattus norvegicus. Nature of the experiment: Inhibitory potency against rat platelet membrane permeability at pH 7.35. The class given is functional. In short, it runs like this:
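Rat platelets from cardiac-puncture blood (citrate-EDTA), gel-filtered in HEPES-Tyrode's pH 7.35, at 10^7/mL. Preincubated 5 min at room temperature with inhibitor from DMSO stocks (2% DMSO), then given 1 μM A23187 plus 2 mM Ca for 5 min. Pellets run on SDS-PAGE and western blotted for spectrin. Densitometry of the 150/155-kDa breakdown doublet gives IC50.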

Chain of Calpain 1 (P04632 whole entry): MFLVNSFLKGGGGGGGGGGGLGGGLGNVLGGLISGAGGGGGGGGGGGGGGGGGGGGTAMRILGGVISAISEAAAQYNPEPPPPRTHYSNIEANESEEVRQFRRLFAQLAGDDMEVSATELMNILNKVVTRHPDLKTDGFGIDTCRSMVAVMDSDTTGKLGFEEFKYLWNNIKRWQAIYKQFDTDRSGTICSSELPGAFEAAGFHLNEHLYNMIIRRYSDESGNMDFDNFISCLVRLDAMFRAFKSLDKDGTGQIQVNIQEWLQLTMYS
Chain of Calpain 1 (P07384 whole entry): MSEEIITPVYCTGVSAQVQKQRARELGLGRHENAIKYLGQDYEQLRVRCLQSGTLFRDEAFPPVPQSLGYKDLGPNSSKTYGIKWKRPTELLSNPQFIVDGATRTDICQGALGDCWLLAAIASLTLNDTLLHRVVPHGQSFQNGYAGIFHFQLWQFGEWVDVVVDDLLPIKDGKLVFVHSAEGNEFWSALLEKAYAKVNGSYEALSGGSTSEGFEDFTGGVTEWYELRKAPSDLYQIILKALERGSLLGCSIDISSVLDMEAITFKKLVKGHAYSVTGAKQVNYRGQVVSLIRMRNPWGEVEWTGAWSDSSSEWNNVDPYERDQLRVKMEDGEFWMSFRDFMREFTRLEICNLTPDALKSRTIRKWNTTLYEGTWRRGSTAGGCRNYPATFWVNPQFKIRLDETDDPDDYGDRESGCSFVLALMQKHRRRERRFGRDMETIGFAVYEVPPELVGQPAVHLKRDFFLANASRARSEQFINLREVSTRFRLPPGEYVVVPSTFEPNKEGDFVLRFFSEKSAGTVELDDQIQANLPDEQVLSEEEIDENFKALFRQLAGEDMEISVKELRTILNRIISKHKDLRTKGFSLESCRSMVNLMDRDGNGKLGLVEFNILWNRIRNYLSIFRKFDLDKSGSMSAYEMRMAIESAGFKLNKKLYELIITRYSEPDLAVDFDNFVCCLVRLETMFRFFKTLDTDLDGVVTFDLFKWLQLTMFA

As to `CCC(NC(=O)C(CC(C)C)NC(=O)OCc1ccccc1)C(=O)C(=O)OCc1ccccc1` (stereo unspecified), the Ki on Cathepsin B was found to be 4 µM; at Papain it was 40 µM; on Calpain 1 it was 9.5 µM. In the experiment filed under Rattus norvegicus, this molecule yielded an IC50 of 100 µM.

On to `CCC(NC(=O)C(CC(C)C)NC(=O)OCc1ccccc1)C(=O)C(=O)NCCc1ccccc1` (stereo unspecified), for which the Ki on Cathepsin B came out at 1.3 µM; at Papain, 38 µM; on Calpain 1 it was 0.2 µM. Besides, the IC50 in the experiment listed under Rattus norvegicus is 50 µM.

As for `CCCC(NC(=O)C(CC(C)C)NC(=O)OCc1ccccc1)C(=O)C(=O)OCC` (stereo unspecified), the Ki was 25 µM on Cathepsin B, 150 µM on Papain and 1.4 µM on Calpain 1. The molecule also had an IC50 in the experiment filed under Rattus norvegicus of 100 µM.

On to `CCC(NC(=O)C(CC(C)C)NC(=O)OCc1ccccc1)C(=O)C(=O)NCc1ccccc1` (stereo unspecified), for which the Ki at Cathepsin B is 1.3 µM; at Papain, 38 µM; at Calpain 1, 0.2 µM. Besides, the IC50 in the experiment listed under Rattus norvegicus was determined as 50 µM.

Regarding `CCC(NC(=O)C(CC(C)C)NC(=O)OCc1ccccc1)C(=O)C(=O)O` (stereo unspecified), the results for the Ki on Cathepsin B, at Papain and on Calpain 1 were 1.5 µM, 13.5 µM and 0.075 µM, respectively. The molecule also returned an IC50 in the experiment filed under Rattus norvegicus of 100 µM.

Regarding `CCNC(=O)C(=O)C(CC)NC(=O)C(CC(C)C)NC(=O)OCc1ccccc1` (stereo unspecified), the Ki on Cathepsin B was 2.4 µM; at Papain, 93 µM; at Calpain 1 it was 0.25 µM. In the experiment listed under Rattus norvegicus, this molecule displayed an IC50 of 100 µM.

With `CCC(NC(=O)C(CC(C)C)NC(=O)OCc1ccccc1)C(=O)C(N)=O` (stereo unspecified), the figures for the Ki at Cathepsin B, on Papain and at Calpain 1 were 3.4 µM, 190 µM and 0.28 µM, respectively. The IC50 in the experiment filed under Rattus norvegicus was 89 µM.

On to `CC(C)CC(NC(=O)OCc1ccccc1)C(=O)NC(Cc1ccccc1)C(=O)C(=O)NCCc1ccccc1` (stereo unspecified), for which the results for the inhibitory constant (Ki) at Cathepsin B, at Papain and on Calpain 1 were 9.3 µM, 100 µM and 0.052 µM, respectively. This molecule also returned an IC50 in the experiment listed under Rattus norvegicus of 100 µM.

In the case of `CCNC(=O)C(=O)C(Cc1ccccc1)NC(=O)C(CC(C)C)NC(=O)OCc1ccccc1` (stereo unspecified), the Ki on Cathepsin B was 6 µM; at Papain, 45 µM; at Calpain 1 it was 0.2 µM. Further, in the experiment listed under Rattus norvegicus, the midpoint of inhibition, the IC50, lay at 22 µM.
